Screening results (PubChem BioAssay)
The list is not random: actives were taken first. Their share in the collection is about 2.1%.
FXIIa inh: inhibitors of human coagulation factor XIIa | P00748 | inhibition, % at 5 µM | AID 800 | purified FXIIa, Boc-QGR-AMC fluorogenic substrate, 2 h | hit rate 0.3% among 220,000; in the data active = inhibition above about 40%;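 note: 0% = enzyme with no compound and 100% = blank without enzyme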
Target sequence (P00748 20-372 limits assumed): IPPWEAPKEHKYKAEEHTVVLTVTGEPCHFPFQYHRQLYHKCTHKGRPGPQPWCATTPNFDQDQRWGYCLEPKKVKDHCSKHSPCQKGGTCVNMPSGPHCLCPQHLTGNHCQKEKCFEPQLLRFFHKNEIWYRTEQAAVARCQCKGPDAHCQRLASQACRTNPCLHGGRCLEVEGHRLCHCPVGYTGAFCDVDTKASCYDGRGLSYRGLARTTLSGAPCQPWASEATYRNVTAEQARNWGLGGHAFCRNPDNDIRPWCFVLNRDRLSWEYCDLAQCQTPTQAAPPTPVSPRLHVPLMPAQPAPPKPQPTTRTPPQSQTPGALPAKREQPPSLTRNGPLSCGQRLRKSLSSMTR
Target sequence (P00748 373-615 limits assumed): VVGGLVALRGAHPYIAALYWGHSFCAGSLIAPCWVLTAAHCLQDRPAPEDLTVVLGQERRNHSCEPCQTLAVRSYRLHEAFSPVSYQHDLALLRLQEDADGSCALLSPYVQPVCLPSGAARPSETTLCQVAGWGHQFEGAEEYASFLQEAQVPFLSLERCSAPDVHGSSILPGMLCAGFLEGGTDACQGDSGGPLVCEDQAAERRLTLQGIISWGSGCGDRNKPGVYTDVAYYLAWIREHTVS
EP2 antag: blocks the human prostaglandin E2 receptor EP2. C6 glioma cells expressing human EP2, cAMP TR-FRET; cells stimulated with saturating PGE2. hit rate 0.52% among 260,000. inhibition, % at 25 µM. AID 1422. P43116;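 active = percent inhibition above 40 after rounding to a whole number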;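 note: rat C6 glioma host cells with rolipram phosphodiesterase inhibitor present; the protocol text gives 20 µM as final concentration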
FXIa inh 1536: blocks human coagulation factor XIa protease activity | AID 798 | purified FXIa, Boc-Glu-Ala-Arg-AMC fluorogenic substrate | inhibition, % at 5 µM | P03951 | hit rate 0.14% among 220,000;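 active = inhibition of at least 40%; inactive = inhibition below 40%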;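 note: fluorescence of freed AMC excited at 355 nm; 0% = enzyme without compound and 100% = no enzyme blank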
thrombin 1536: blocks human thrombin protease activity; P00734; alpha-thrombin, Boc-VPR-AMC fluorogenic substrate cleavage; inhibition, % at 5 µM; hit rate 0.26% among 220,000;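 active = inhibition at or above 40%; inactive = inhibition below 40%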;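 note: 0% = enzyme with no compound and 100% = wells without enzyme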
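System: Human alpha-thrombin protein | Medium: pH 7.5 Tris (50 mM) with NaCl 150 mM, Tween 20 0.05% | Times: Enzyme reaction carried out at room temperature | Detection: AMC fluorescence, 355/460 nm | Evaluation: Percent inhibition scaled between no-compound controls and no-enzyme blanks | Benchmarks: Enzyme without compound as high, wells lacking enzyme as low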
EP2 modulator: modulates human prostaglandin E2 receptor EP2 signaling; EP2-expressing cells, cAMP HTRF FRET, PGE2 co-stimulation; induction, % at 25 µM; P43116; AID 940; hit rate 0.83% among 260,000;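 active = compounds whose cAMP rise, as percent of the full-agonist control response, exceeds 60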;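 note: rat C6 glioma line stably carrying human EP2 under a CMV promoter; the protocol text gives 20 µM as final concentration; 100% = response of wells given 1 µM PGE2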
hK5 inh: blocks human kallikrein 5 protease activity; Q9Y337; hit rate 0.59% among 210,000; AID 873; inhibition, % at 5 µM; recombinant hK5, fluorogenic AMC substrate cleavage;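 active = inhibition of 40% or more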;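 note: 0% = enzyme controls without compound and 100% = no-enzyme blanks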
Active calls of the source: *; . = no result given; ! = not active in a repeat.

SMILES	FXIIa inh	EP2 antag	FXIa inh 1536	thrombin 1536	EP2 modulator	hK5 inh
Cc1ccc(-c2noc(CN3CCC(C(N)=O)CC3)n2)cc1	25.9	.	2.1	103.8*	16.1	86.3*
COc1ccc(C(=O)NC(=S)N2CCCCC2)cc1	33.4	9.3	16.9	19.3	-9.3	43.6*
Cc1ccc(NC(=S)N2CCCC(c3nc4ccc(C)cc4[nH]3)C2)cc1 (stereo unspecified)	.	3.6	.	.	-90.9	.
CC(C)S(=O)(=O)c1csc(NC(=O)Nc2cccc([N+](=O)[O-])c2)c1Cl	0.1	54.0*	-12.6	-4.1	-35.9	34.0
Cc1nn(CC(=O)N2CCc3ccccc3C2)c(=O)c2cc3sccc3n12	.	.	.	.	-17.1	.
S=C(NCCc1ccccc1)Nc1ccc(Br)cn1	29.6	6.1	40.5*	20.7	43.1	51.9*
COc1ccc(C(=O)NNC(=O)c2cccs2)c(OC)c1	.	9.6	.	.	-14.6	.
COC(=O)CNC(c1ccccc1)c1cc(Cl)ccc1NC(=O)c1cccc(Cl)c1 (stereo unspecified)	2.4	-2.1	-1.9	-6.4	63.1*	-14.2
CC(C)CSc1nc(N2CCOCC2)c2c(c1C#N)CC(C)(C)SC2	15.5	8.7	-3.1	1.4	57.8	-13.8
Clc1ccccc1CN1CCN(CCCc2ccccc2)CC1	97.6*	5.5	3.5	-6.7	-30.3	-1.6
Cc1ccc(CN(CCCn2ccnc2)Cc2cccn2-c2ncccc2C)o1	.	8.2	.	.	19.3	.
CCc1ccc(NC(=O)c2nc3nc(C)cc(C(F)F)n3n2)cc1	.	9.7	.	.	-21.6	.
CC12COC3(C(=O)Nc4nccs4)CC1CCC32C (stereo unspecified)	13.7	12.4	0.7	12.3	-20.9	71.8*
O=C(COc1ccc2nsnc2c1)Nc1cccc(C(=O)N2CCCCC2)c1	.	7.0	.	.	-63.6	.
O=C(Cn1c(=O)n(Cc2cccs2)c2ncccc21)N1CCCC(c2ccccc2)C1 (stereo unspecified)	.	.	.	.	-3.5	.
CCc1ccc(NC(=S)N(Cc2cccc(Br)c2)CC2CCC(C(=O)O)CC2)cc1 (stereo unspecified)	23.1	2.3	25.1	8.5	1.6	65.5*
O=C1c2ccccc2-c2ccc(N(Cc3ccc(Br)cc3)Cc3ccc(Br)cc3)cc21	.	47.4*	.	.	17.5	.
COc1ccc2[nH]c(=O)c(C(c3nnnn3Cc3ccc(F)cc3)N3CCOCC3)cc2c1 (stereo unspecified)	.	6.7	.	.	-6.8	.
CCc1nnc(NS(=O)(=O)c2ccc(NC(=S)NC(=O)/C=C/c3ccc(F)cc3)cc2)s1	0.6	133.1*	6.9	-8.1	-11.4	-6.9
COc1ccc(-n2c(SCC(=O)Nc3cc(C)on3)nc3c(c2=O)SCC3)cc1	17.7	13.7	11.8	22.2	14.2	101.8*
Cc1ccc(NC(=O)CCSCCC(=O)Nc2ccc(C)c(C)c2)cc1C	8.7	15.8	2.1	-1.8	-21.9	0.7
CCc1ccc(C2C(C(C)=O)=C(O)C(=O)N2CC#N)cc1 (stereo unspecified)	.	9.6	.	.	3.4	.
CCCC(=O)N1c2cc(C)ccc2-c2c(ssc2=S)C1(C)C	.	7.2	.	.	67.5*	.
Cc1ccc(NC2=C/C(=N\S(=O)(=O)c3cccs3)c3ccccc3C2=O)c(C)c1	13.9	44.1*	8.8	2.6	-35.6	-5.8
COc1ccc(C(=O)CSc2nc(C(C)(C)C)nc3ccccc23)cc1	3.8	5.2	-3.7	2.4	10.1	-12.0
SMILES	FXIIa inh	EP2 antag	FXIa inh 1536	thrombin 1536	EP2 modulator	hK5 inh
COc1cccc2sc(N(C)c3ccccc3)nc12	26.3	6.9	14.9	-2.7	-5.0	-6.6
CCCOc1ccccc1C1NC(=O)NC(C)=C1C(=O)OCCOC (stereo unspecified)	9.4	10.0	0.1	-0.9	17.1	4.2
COC(=O)c1ccc(CCC2CCN(S(=O)(=O)N(C)C)CC2)cc1	.	3.5	.	.	-64.7	.
CCn1c(=O)c(C(=O)NCc2ccc(OC)c(OC)c2)c(O)c2ccccc21	15.9	9.8	-1.5	-2.8	60.7*!	-8.1
COc1cccc(NC(=O)Cc2ccccc2)c1	11.9	11.5	1.4	2.4	-6.5	-11.4
Cc1ccc2nc(-c3ccc(NC(=O)c4ccc(N)cc4)c(S(=O)(=O)O)c3)sc2c1	.	45.9*	.	.	-11.6	.
COC(=O)c1ccccc1NC(=O)CSc1nc(-c2ccco2)cc(C(F)(F)F)n1	6.3	5.7	4.0	2.4	65.0*!	-26.9
CCN(CC)c1ccc(NC(=O)c2nc3nc(C)cc(C(F)F)n3n2)cc1	10.8	12.6	8.6	22.1	-8.4	48.1*
COc1cc(/C=C(\C#N)c2nc3ccc(C)cc3[nH]2)c([N+](=O)[O-])cc1OC	18.6	33.0	4.7	4.9	-25.7	-2.7
COC(=O)c1cn(C(=O)OC)c2ccccc12	3.1	7.0	0.1	-0.7	9.6	0.9
CCOC(=O)CNC(=O)Cn1cnc2c(nnn2-c2cccc(Cl)c2)c1=O	43.4*	12.6	12.3	0.8	5.7	-9.1
CC(C)(C)c1ccc(C(=O)CSc2nc3ccccc3c(=O)[nH]2)cc1	10.0	4.5	13.7	13.6	27.1	40.2*
c1ccc(Cc2nc3cc4ccccc4cc3[nH]2)cc1	.	12.2	.	.	-118.8	.
CCN(CC)CCCNC(C)C(=O)N1CCc2ccccc21 (stereo unspecified)	.	13.4	.	.	-15.1	.
CCc1cc(NCCCOC)n2nc3nc(C)cc(C)c3c2n1	.	.	.	.	-18.0	.
COc1ccc(/C=C/C(=O)NC(=S)Nc2ccc(S(=O)(=O)Nc3nccnc3OC)cc2)cc1	11.3	40.4*	3.3	-2.0	-11.3	-2.7
Fc1ccc(Cn2cccc2C2=NC(c3ccccc3)CO2)cc1 (stereo unspecified)	2.7	1.4	-2.5	-9.7	61.2*	-7.9
CCCCCC(=O)Nc1cc(N(C)C)nc2ccccc12	-8.5	39.8*	-11.1	0.2	.	-20.0
CCCNC(=O)c1noc2c1CCc1cc(OC)ccc1-2	14.8	9.0	4.3	1.4	-28.6	-16.4
C=CCOc1nc(-c2ccccc2Cl)nc2ccccc12	8.5	6.3	1.8	0.5	63.2*	1.9
CSc1nc(C)cc(Nc2ccc(O)c(CN3CCCCC3)c2)n1	.	45.1*	.	.	-0.8	.
COc1ccc(NC(=S)Nc2ccc3nc(C)c(C)nc3c2)cc1	2.3	10.2	-5.3	-2.0	-29.9	-13.2
OC1(c2ccc(F)cc2)CCN(Cc2ccccc2)C1 (stereo unspecified)	5.5	.	-3.9	-13.1	61.0*	-18.0
Cn1c(=O)c(C(=O)/C=C/c2cccs2)c(-c2ccccc2)c2cc(Cl)ccc21	.	16.2	.	.	38.4	.
CC(C)(C)NC(=O)N1CCN(C(=O)NC(C)(C)C)CC1	.	13.1	.	.	10.2	.
